Consider 1 compound from paper PMC3288537 (ACS Chemical Biology, 2011).

Several values for one entry are separate records, joined by “and”; a condition that tells them apart may be missing. Identical values can stand only once.

The target of one data set is T1, PTP-SL (Homo sapiens, UniProt Q15256).
T1 sequence (Q15256 22-657): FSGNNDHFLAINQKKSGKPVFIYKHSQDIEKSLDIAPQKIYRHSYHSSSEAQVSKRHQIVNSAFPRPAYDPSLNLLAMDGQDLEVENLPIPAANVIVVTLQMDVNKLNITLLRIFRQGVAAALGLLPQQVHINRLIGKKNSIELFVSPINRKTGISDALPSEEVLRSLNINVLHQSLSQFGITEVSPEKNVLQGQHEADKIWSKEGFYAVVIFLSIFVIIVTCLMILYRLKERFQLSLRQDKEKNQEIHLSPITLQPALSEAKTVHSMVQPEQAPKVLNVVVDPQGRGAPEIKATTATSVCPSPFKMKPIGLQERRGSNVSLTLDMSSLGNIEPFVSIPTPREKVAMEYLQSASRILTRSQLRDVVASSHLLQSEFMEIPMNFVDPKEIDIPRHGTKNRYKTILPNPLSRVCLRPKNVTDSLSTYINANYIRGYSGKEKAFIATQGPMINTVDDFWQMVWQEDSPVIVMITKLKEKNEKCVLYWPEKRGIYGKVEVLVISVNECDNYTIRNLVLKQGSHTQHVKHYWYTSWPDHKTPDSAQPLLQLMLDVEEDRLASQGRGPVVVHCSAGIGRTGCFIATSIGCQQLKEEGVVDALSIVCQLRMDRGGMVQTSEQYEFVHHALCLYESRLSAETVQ
In words: Dose-response OMFP phosphatase assay, PTP-SL. The data set is classed as biochemical. The conditions noted are these: read-out: IC50 PTP-SL; OMFP substrate.

In another data set the target is T2, MKP-3 (Homo sapiens, UniProt Q16828).
T2 sequence (Q16828 1-381): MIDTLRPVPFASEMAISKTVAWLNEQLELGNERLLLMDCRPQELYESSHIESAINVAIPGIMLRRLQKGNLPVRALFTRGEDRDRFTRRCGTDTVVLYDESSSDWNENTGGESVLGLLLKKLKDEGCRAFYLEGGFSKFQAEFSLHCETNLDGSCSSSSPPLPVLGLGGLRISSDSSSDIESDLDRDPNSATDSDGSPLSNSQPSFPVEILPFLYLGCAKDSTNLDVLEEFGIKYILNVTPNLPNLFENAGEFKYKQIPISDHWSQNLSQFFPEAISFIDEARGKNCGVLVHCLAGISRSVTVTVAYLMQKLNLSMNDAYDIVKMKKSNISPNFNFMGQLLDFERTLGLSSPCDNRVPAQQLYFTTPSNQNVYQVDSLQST
Description: Dose-response OMFP phosphatase assay, MKP-3. The format is biochemical. The conditions noted are these: read-out: IC50 MKP-3; OMFP substrate.

The target in data set [1] is T3, HePTP-DM (K105A/T106A double mutant) (Homo sapiens, UniProt P35236, K126A/T127A).
T3 sequence (P35236 22-360 K126A/T127A limits assumed): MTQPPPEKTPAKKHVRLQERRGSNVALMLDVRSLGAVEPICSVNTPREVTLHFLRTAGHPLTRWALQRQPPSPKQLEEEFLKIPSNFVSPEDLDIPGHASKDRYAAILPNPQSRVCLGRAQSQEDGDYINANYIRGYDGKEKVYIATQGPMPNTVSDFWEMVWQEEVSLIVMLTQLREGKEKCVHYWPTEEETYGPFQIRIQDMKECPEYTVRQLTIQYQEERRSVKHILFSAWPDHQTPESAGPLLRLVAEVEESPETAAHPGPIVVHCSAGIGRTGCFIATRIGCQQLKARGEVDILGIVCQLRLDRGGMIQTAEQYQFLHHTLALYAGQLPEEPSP
Description: Dose-response OMFP phosphatase assay, HePTP K105A/T106A double mutant. The data set is classed as biochemical. As to conditions: read-out: IC50 HePTP-DM.

The nature of data set [2]: Serum concentration in mice after i.p. injection. The format is in vivo. The conditions noted are these: i.p. 3 mg/kg. The method in brief:
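Mice dosed i.p. at 3 mg/kg with test compound. Blood serum collected 5, 20, 60 and 120 min after injection for measurement of compound concentration.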

The next data set concerns the target T4, PTP1B (Homo sapiens, UniProt P18031).
T4 sequence (P18031 1-435): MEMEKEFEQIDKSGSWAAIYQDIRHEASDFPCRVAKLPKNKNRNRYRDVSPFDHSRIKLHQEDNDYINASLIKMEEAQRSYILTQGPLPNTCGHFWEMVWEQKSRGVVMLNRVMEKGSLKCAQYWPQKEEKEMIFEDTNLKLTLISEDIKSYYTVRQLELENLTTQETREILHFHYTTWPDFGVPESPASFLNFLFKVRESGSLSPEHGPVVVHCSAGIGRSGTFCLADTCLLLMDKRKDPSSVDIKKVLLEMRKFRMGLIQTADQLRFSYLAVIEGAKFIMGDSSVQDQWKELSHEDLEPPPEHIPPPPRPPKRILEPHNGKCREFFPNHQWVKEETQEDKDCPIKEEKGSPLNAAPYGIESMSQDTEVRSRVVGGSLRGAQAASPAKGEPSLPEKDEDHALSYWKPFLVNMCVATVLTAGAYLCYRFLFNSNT
Description: Dose-response OMFP phosphatase assay, PTP1B. The conditions noted are these: read-out: IC50 PTP1B; OMFP substrate. The data set is classed as biochemical.

A further data set concerns the target T5, SHP2 (Homo sapiens, UniProt Q06124).
T5 sequence (Q06124 1-593): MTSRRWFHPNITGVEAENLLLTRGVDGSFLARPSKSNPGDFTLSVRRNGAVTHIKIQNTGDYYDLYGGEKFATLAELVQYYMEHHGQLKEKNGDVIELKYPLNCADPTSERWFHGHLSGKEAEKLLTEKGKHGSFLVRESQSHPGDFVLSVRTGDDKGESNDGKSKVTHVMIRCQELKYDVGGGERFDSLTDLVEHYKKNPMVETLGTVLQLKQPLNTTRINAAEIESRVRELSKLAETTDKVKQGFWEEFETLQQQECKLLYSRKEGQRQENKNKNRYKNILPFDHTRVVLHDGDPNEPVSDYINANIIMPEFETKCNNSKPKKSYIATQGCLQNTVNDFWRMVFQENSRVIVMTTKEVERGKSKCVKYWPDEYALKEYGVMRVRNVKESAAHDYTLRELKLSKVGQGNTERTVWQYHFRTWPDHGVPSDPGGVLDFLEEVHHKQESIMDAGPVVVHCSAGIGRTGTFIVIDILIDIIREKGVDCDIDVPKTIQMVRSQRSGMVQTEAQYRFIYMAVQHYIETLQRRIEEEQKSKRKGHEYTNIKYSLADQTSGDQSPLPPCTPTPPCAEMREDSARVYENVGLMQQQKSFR
Description: Dose-response OMFP phosphatase assay, SHP2. The format is biochemical. As to conditions: read-out: IC50 SHP2; OMFP substrate. The method in brief: (§1)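 Ten-point 2-fold dilution series of test compound prepared in DMSO. Fluorescence (ex 485/em 528 nm) read in kinetic mode over 10 min; progress-curve slopes taken as activity. IC50 by nonlinear regression (sigmoidal, variable slope).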

A further data set deals with LAR (Homo sapiens, UniProt P10586). In words: Dose-response OMFP phosphatase assay, LAR. The data set is classed as biochemical. The conditions noted are these: read-out: IC50 LAR; OMFP substrate. The essentials:
as §1

Chain of LAR (P10586 30-1907, species assumed): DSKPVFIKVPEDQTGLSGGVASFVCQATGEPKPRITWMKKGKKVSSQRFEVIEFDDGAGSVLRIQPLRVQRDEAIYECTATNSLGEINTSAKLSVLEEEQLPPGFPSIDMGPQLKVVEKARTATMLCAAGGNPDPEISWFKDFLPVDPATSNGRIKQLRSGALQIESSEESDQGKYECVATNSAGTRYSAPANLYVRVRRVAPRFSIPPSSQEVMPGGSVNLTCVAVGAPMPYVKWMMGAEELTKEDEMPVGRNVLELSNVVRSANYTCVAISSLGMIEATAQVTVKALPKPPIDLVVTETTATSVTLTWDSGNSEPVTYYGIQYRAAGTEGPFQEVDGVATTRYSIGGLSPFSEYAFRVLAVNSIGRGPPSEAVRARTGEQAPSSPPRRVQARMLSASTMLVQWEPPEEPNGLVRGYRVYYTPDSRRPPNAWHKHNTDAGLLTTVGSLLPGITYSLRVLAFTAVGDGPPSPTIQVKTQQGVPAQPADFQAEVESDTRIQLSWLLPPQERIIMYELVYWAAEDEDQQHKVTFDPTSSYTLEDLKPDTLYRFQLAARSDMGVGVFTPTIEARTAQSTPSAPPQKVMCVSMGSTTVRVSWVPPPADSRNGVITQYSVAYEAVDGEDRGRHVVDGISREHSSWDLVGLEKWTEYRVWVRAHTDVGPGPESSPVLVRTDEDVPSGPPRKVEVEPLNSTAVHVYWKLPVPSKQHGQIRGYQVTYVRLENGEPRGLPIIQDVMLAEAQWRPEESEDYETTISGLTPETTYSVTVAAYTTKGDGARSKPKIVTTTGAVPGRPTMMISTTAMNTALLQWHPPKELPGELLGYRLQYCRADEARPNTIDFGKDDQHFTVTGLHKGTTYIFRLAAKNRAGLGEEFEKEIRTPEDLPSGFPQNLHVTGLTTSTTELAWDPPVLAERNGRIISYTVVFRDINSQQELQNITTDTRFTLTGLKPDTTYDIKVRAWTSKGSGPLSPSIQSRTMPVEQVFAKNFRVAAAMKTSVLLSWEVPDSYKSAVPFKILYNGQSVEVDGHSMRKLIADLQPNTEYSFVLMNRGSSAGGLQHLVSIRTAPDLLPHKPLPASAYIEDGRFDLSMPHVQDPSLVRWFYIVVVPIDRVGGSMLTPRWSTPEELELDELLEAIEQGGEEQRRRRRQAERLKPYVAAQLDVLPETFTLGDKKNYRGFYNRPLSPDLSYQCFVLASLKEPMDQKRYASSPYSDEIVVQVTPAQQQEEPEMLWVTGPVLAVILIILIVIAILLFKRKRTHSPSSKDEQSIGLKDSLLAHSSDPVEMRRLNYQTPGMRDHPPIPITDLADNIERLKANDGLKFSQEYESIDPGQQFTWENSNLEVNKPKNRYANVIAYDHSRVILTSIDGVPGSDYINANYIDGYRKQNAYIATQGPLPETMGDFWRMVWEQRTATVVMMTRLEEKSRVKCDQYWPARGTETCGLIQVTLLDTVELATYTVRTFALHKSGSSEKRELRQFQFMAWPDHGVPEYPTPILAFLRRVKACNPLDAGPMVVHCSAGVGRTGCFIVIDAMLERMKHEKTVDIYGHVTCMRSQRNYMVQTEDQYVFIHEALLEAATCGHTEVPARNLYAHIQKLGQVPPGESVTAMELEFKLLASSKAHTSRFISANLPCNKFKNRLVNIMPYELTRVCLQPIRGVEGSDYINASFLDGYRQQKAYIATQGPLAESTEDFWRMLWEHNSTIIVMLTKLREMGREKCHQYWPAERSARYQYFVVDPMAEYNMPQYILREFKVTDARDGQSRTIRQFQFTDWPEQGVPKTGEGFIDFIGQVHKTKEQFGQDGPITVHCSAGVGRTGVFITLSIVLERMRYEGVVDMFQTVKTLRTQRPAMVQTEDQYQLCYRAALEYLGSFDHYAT

Take `O=C(O)c1ccccc1-c1ccc(/C=c2\sc3nc4cc(Br)cnc4n3c2=O)o1` [Compound 1]: the IC50 on PTP-SL was determined as 1100 nM; on MKP-3, 5.2 µM; in data set [1], 6.6 µM; at PTP1B it was 1700 nM; at SHP2, 1100 nM; on LAR, 73 µM. The “serum concentration (peak)” value in data set [2] (20 min, 3 mg/kg) was 1.24 ± 0.17 µM and 1.24 µM. The serum concentration in data set [2] (2 h) is 0.018 ± 0.010 µM.

A word on the IC50: it is the concentration that inhibits the measured activity by half.
